Data from ChEMBL document CHEMBL3091371, “Cytotoxic and antibacterial marfuraquinocins from the deep South China Sea-derived Streptomyces niveus SCSIO 3406” (J Nat Prod, 2013).
Converted amounts (≈) assume the structure as drawn.

Legend:
[1] = system: Staphylococcus epidermidis; assay: Antibacterial activity against methicillin-resistant Staphylococcus epidermidis clinical isolate shhs-E1 by broth microdilution method; format: functional
Method in brief: (§1)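 Broth microdilution; MIC read as the lowest concentration giving complete growth inhibition in microdilution wells by unaided eye. Clinical isolates from Shanghai Huashan Hospital. Ampicillin and kanamycin as antibacterial controls. Results in μg/mL.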

Staphylococcus aureus [2] = assay: Antibacterial activity against methicillin-resistant Staphylococcus aureus clinical isolate shhs-A1 by broth microdilution method; format: functional; method in brief: as §1
Micrococcus luteus = assay: Antibacterial activity against Micrococcus luteus by broth microdilution method; format: functional
[3] = Antibacterial activity against Aeromonas hydrophila ATCC 7966 by broth microdilution method; format: functional, Aeromonas hydrophila subsp. hydrophila ATCC 7966
Acinetobacter baumannii = assay: Antibacterial activity against Acinetobacter baumannii ATCC 19606 by broth microdilution method; format: functional
Staphylococcus aureus [4] = assay: Antibacterial activity against Staphylococcus aureus ATCC 29213 by broth microdilution method; format: functional
Escherichia coli = assay: Antibacterial activity against Escherichia coli ATCC 25922 by broth microdilution method; format: functional
HepG2 = assay: Cytotoxicity against human HepG2 cells after 72 hrs by SRB assay; format: functional, cell-based; settings: HepG2, 72 h
Method in brief: (§2)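 Human tumour lines are tested by sulforhodamine B (SRB) staining. Cisplatin (DDP) is the positive control. IC50 is reported in μM as mean ± deviation.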

NCI-H460 = assay: Cytotoxicity against human NCI-H460 cells after 72 hrs by SRB assay; format: functional, cell-based; settings: NCI-H460, 72 h; method in brief: as §2
MCF7 = assay: Cytotoxicity against human MCF7 cells after 72 hrs by SRB assay; format: functional, cell-based; settings: MCF7, 72 h; method in brief: as §2
SF-268 = assay: Cytotoxicity against human SF268 cells after 72 hrs by SRB assay; format: functional, cell-based; settings: SF-268, 72 h; method in brief: as §2

With C=C1CCCC(C)(C)C1CC[C@]1(C)c2c(O)cc3c(c2O[C@@H]1C)C(=O)C=C(OC)C3=O (some centres undefined) the MIC [1] was 32 µg/mL (≈ 75.4 µM), the MIC (Staphylococcus aureus [2]) was over 128 µg/mL and the MIC (Micrococcus luteus) was over 128 µg/mL. The MIC [3] was 128 µg/mL (≈ 302 µM), the MIC (Acinetobacter baumannii) was over 128 µg/mL and the MIC (Staphylococcus aureus [4]) was 64 µg/mL (≈ 151 µM). For the same compound, the MIC (Escherichia coli) was 128 µg/mL (≈ 302 µM), the IC50 (HepG2) was 18.5 µM and the IC50 (NCI-H460) was 18.8 µM. The IC50 (MCF7) was 18.7 µM and the IC50 (SF-268) was 27.9 µM.
With C=C1CCCC(C)(C)C1CC[C@@]1(C)c2c(O)cc3c(c2O[C@@H]1C)C(=O)C=C(OC)C3=O (some centres undefined) the MIC [1] was 64 µg/mL (≈ 151 µM), the MIC (Staphylococcus aureus [2]) was over 128 µg/mL and the MIC (Micrococcus luteus) was over 128 µg/mL. It also gave an MIC [3] of 128 µg/mL (≈ 302 µM), an MIC (Acinetobacter baumannii) of over 128 µg/mL and an MIC (Staphylococcus aureus [4]) of 8 µg/mL (≈ 18.8 µM). It also gave an MIC (Escherichia coli) of 128 µg/mL (≈ 302 µM), an IC50 (HepG2) of 17.5 µM and an IC50 (NCI-H460) of 3.7 µM. For the same compound, the IC50 (MCF7) was 12.9 µM and the IC50 (SF-268) was 26.7 µM.
NC[C@H]1O[C@H](O[C@H]2[C@H](O)[C@@H](O[C@H]3O[C@H](CO)[C@@H](O)[C@H](N)[C@H]3O)[C@H](N)C[C@@H]2N)[C@H](O)[C@@H](O)[C@@H]1O [KANAMYCIN] showed an MIC [1] of 128 µg/mL (≈ 264 µM), an MIC (Staphylococcus aureus [2]) of 0.5 µg/mL (≈ 1.03 µM) and an MIC (Micrococcus luteus) of 0.5 µg/mL (≈ 1.03 µM). The MIC [3] was 0.5 µg/mL (≈ 1.03 µM), the MIC (Acinetobacter baumannii) was 4 µg/mL (≈ 8.26 µM) and the MIC (Staphylococcus aureus [4]) was 0.5 µg/mL (≈ 1.03 µM). The MIC (Escherichia coli) was 0.5 µg/mL (≈ 1.03 µM).
With C=C1CCCC(C)(C)C1CC[C@@]1(C)c2c(O)cc3c(c2O[C@@H]1CO)C(=O)C=C(OC)C3=O (some centres undefined) the MIC [1] was 8 µg/mL (≈ 18.2 µM), the MIC (Staphylococcus aureus [2]) was over 128 µg/mL and the MIC (Micrococcus luteus) was over 128 µg/mL. The MIC [3] was 128 µg/mL (≈ 291 µM), the MIC (Acinetobacter baumannii) was over 128 µg/mL and the MIC (Staphylococcus aureus [4]) was 8 µg/mL (≈ 18.2 µM). The MIC (Escherichia coli) was 128 µg/mL (≈ 291 µM), the IC50 (HepG2) was 11.9 µM and the IC50 (NCI-H460) was 4.4 µM. It also gave an IC50 (MCF7) of 18.9 µM and an IC50 (SF-268) of 17.9 µM.
Compound C=C1CCCC(C)(C)C1CC[C@]1(C)c2c(O)cc3c(c2O[C@@H]1CO)C(=O)C=C(OC)C3=O (some centres undefined) has an MIC [1] of 8 µg/mL (≈ 18.2 µM), an MIC (Staphylococcus aureus [2]) of over 128 µg/mL and an MIC (Micrococcus luteus) of over 128 µg/mL. For the same compound, the MIC [3] was 128 µg/mL (≈ 291 µM), the MIC (Acinetobacter baumannii) was over 128 µg/mL and the MIC (Staphylococcus aureus [4]) was 8 µg/mL (≈ 18.2 µM). It also gave an MIC (Escherichia coli) of 128 µg/mL (≈ 291 µM), an IC50 (HepG2) of 15.5 µM and an IC50 (NCI-H460) of 8.8 µM. The IC50 (MCF7) was 14.8 µM and the IC50 (SF-268) was 18.3 µM.
Compound COc1cccc2nc3c(OC/C=C(\C)CCC=C(C)C)cccc3nc12 has an MIC [1] of 128 µg/mL (≈ 353 µM), an MIC (Staphylococcus aureus [2]) of over 128 µg/mL and an MIC (Micrococcus luteus) of over 128 µg/mL. It also gave an MIC [3] of 128 µg/mL (≈ 353 µM), an MIC (Acinetobacter baumannii) of over 128 µg/mL and an MIC (Staphylococcus aureus [4]) of 128 µg/mL (≈ 353 µM). It also gave an MIC (Escherichia coli) of 128 µg/mL (≈ 353 µM), an IC50 (HepG2) of 52.7 µM and an IC50 (NCI-H460) of over 100 µM. It also gave an IC50 (MCF7) of 21.9 µM and an IC50 (SF-268) of 30.4 µM.
Compound CC1(C)S[C@@H]2[C@H](NC(=O)[C@H](N)c3ccccc3)C(=O)N2[C@H]1C(=O)O [AMPICILLIN] has an MIC [1] of 2 µg/mL (≈ 5.72 µM), an MIC (Staphylococcus aureus [2]) of over 128 µg/mL and an MIC (Micrococcus luteus) of 2 µg/mL (≈ 5.72 µM). It also gave an MIC [3] of 128 µg/mL (≈ 366 µM), an MIC (Acinetobacter baumannii) of over 128 µg/mL and an MIC (Staphylococcus aureus [4]) of 0.5 µg/mL (≈ 1.43 µM).
In the case of CC(C)=CCC/C(C)=C/COc1cccc2nc3c(O)cccc3nc12, the MIC [1] is reported as 128 µg/mL (≈ 367 µM), the MIC (Staphylococcus aureus [2]) is reported as over 128 µg/mL and the MIC (Micrococcus luteus) is reported as over 128 µg/mL. For the same compound, the MIC [3] was 64 µg/mL (≈ 184 µM), the MIC (Acinetobacter baumannii) was over 128 µg/mL and the MIC (Staphylococcus aureus [4]) was 128 µg/mL (≈ 367 µM). For the same compound, the MIC (Escherichia coli) was 128 µg/mL (≈ 367 µM), the IC50 (HepG2) was 22.3 µM and the IC50 (NCI-H460) was 68.9 µM. It also gave an IC50 (MCF7) of 16.8 µM and an IC50 (SF-268) of 10.2 µM.
